How the values were obtained:
Trichomonas vaginalis [1] = test: Trichomonacidal activity against metronidazole-sensitive Trichomonas vaginalis JH31A#4 trophozoites after 24 hrs by resazurin dye based fluorescence assay; format: functional, organism-based; conditions: JH31A#4, 24 h
How it was run: (§1)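 Trophozoites in TYM with 10% FBS, 37 °C, 5% CO₂, seeded at 10⁵/mL in glass tubes. After 5 h, compounds added at 9.37–300 µM final (DMSO <0.2%). Viability read by resazurin fluorimetry after 24 h at 37 °C. Metronidazole 25 µM as reference. At least two runs in triplicate; IC50 with 95% limits by probit.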

Trypanosoma cruzi [2] = test: Antichagasic activity against Trypanosoma cruzi Y strain amastigotes in mouse cardiomyocytes assessed as growth inhibition after 48 hrs by giemsa staining based assay; format: functional, organism-based
How it was run: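 Primary embryonic Swiss mouse cardiac cells (100,000/well on gelatin-coated coverslips) infected 24 h with Y strain bloodstream trypomastigotes (1:10), washed, then 48 h with compound in DMEM. Bouin-fixed, Giemsa-stained. Infected cells and parasites per infected cell scored in 400 cells in duplicate; endocytic index = product. IC50 from %EI curves, mean ± SD.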

[3] = Cytotoxicity against mouse Cardiomyocytes after 48 hrs by Prestoblue assay; set-up: species or system Cardiomyocyte; conditions: read-out: LC50
How it was run: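 Primary embryonic cardiac cells from Swiss mice, grown in DMEM with CaCl2, L-glutamine, 5% FBS and chick embryo extract. Seeded at 6×10^4 cells/well on gelatin, pre-incubated 24 h, then exposed to compounds for 48 h at 37 °C, 5% CO2. Morphology and contractility checked by light microscopy. PrestoBlue added for 5 h, absorbance read at 570/600 nm. Triplicates, n = 3; LC50 from dose–response, mean ± SD.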

[4] = Selectivity index, ratio of LC50 for mouse L929 cells to IC50 for Trypanosoma cruzi CL-B5 lacZ epimastigotes […]; format: toxicity, cell-based; conditions: read-out: Ratio LC50/IC50
How it was run: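 SI = LC50 (L929, 48 h resazurin) / epimastigote IC50. […] CPRG (200 µM final, 0.9% Triton X-100, pH 7.4) added for 3 h at 37 °C, A595 read. Triplicates, n = 3; IC50 from %EGI curves.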

[5] = Cytotoxicity against african green monkey Vero cells assessed as inhibition of cell growth at 300 uM after 24 hrs by resazurin dye based fluorescence assay; conditions: chlorocebus sabaeus, read-out: Activity
Trypanosoma cruzi [6] = test: Antichagasic activity against Trypanosoma cruzi Tulahuen amastigotes in mouse L929 cells assessed as growth inhibition after 96 hrs by beta galactosidase reporter gene assay; format: functional, organism-based; conditions: L929, 96 h
How it was run: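 L929 cells (4000/well, RPMIS) held 24 h at 37 °C, then exposed 2 h to Tulahuen C4 lacZ trypomastigotes (1:10). Infection established 48 h, then compounds for 96 h at 37 °C, 5% CO₂. 500 µM CPRG in 0.5% Nonidet P40 for 18 h, A570. Triplicates; IC50 from %inhibition curves, mean ± SD.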

[7] = Selectivity index, ratio of CC50 for african green monkey Vero cells to IC50 for metronidazole-sensitive Trichomonas vaginalis JH31A#4 trophozoites; format: functional
How it was run: (§2)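 Selectivity index = Vero CC50 (24 h resazurin, probit) divided by trophozoite IC50 (24 h resazurin, probit) for the named T. vaginalis isolate.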

Trypanosoma cruzi [8] = test: Antichagasic activity against Trypanosoma cruzi Y strain epimastigotes […] assessed as growth inhibition after 48 hrs by resazurin assay; format: functional, organism-based
How it was run: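 Y strain epimastigotes (3 × 10⁶/mL, log phase, pre-grown overnight at 28 °C) exposed 48 h at 28 °C, cell-free. Resazurin added for 5 more h, fluorescence read at ex 535/em 590 nm. Triplicates, three independent runs; IC50 from %growth inhibition curves, mean ± SD.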

Trypanosoma cruzi [9] = test: Antichagasic activity against Trypanosoma cruzi CL-B5 epimastigotes […] assessed as growth inhibition after 72 hrs by beta galactosidase reporter gene assay; format: functional, organism-based
How it was run: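 Then CPRG (200 µM final, pH 7.4) in Triton X-100 added for 3 h at 37 °C, A595 read. Triplicates, three independent runs; IC50 from dose–response of %growth inhibition, mean ± SD.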

[10] = Cytotoxicity against mouse L929 cells after 48 hrs by resazurin assay; format: cell-based; conditions: read-out: LC50
How it was run: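 L929 fibroblasts, 15×10^3 cells/well in MEM, attached 3 h. Exposed to compounds for 48 h at 37 °C, 5% CO2. Resazurin (2 mM solution in PBS) added for 3 h; fluorescence read at 535/590 nm to give % cytotoxicity. Triplicate wells, three independent runs. LC50 taken from concentration vs %C curves, mean ± SD.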

Trypanosoma cruzi [11] = test: Antichagasic activity against Trypanosoma cruzi CL-B5 intracellular amastigotes in mouse L929 cells assessed as growth inhibition after 7 days by beta galactosidase reporter gene assay; format: functional, organism-based; conditions: CL-B5, L929, 168 h
How it was run: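 L929 fibroblasts (10,000/well, MEM) infected overnight at 33 °C, 5% CO₂ with CL-B5 lacZ tissue-culture trypomastigotes (1:6 cell:parasite). Washed, then 7 days with compound in fresh MEM. CPRG (400 µM final, pH 7.4) in 3% Triton X-100 for 3 h at 37 °C, A595. Triplicates; IC50 from %amastigote growth inhibition curves, mean ± SD.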

[12] = Selectivity index, ratio of LC50 for mouse L929 cells to IC50 for Trypanosoma cruzi CL-B5 lacZ amastigotes in mouse L929 cells; format: toxicity, cell-based; conditions: read-out: Ratio LC50/IC50
How it was run: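 SI = LC50 (L929, 48 h resazurin) / amastigote IC50. Amastigotes: L929 cells (10,000/well, MEM) infected overnight at 33 °C with CL-B5 lacZ tissue-culture trypomastigotes (1:6 cell:parasite), washed, then exposed to compounds for 7 days. CPRG (400 µM final, 3% Triton X-100, pH 7.4) added for 3 h at 37 °C, A595 read. Triplicates; IC50 from %AGI curves. Assayed only when epimastigote SI warranted.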

[13] = Cytotoxicity against african green monkey Vero cells assessed as inhibition of cell growth after 24 hrs by resazurin dye based fluorescence assay; conditions: chlorocebus sabaeus
How it was run: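 Vero CCL-81 cells (50,000/well, RPMI with 10% FBS) attached 6 h at 37 °C, then 24 h with compound. Resazurin added for 3 h, fluorescence at ex 535/em 590 nm. Triplicates in two independent assays; CC50 and 95% confidence limits by probit analysis.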

Trichomonas vaginalis [14] = test: Trichomonacidal activity against metronidazole-resistant Trichomonas vaginalis IR78 trophozoites after 24 hrs by resazurin dye based fluorescence assay; format: functional, organism-based; conditions: IR78, 24 h; how it was run: as §1
[15] = Selectivity index, ratio of CC50 for african green monkey Vero cells to IC50 for metronidazole-resistant Trichomonas vaginalis IR78 trophozoites; format: functional; how it was run: as §2

Compound | IC50 (Trichomonas vaginalis [1]) | IC50 (Trypanosoma cruzi [2]) | CC50 at 48 h [3] | selectivity ratio [4] | inhibition at 24 h, 300 µM [5] | IC50 (Trypanosoma cruzi [6]) | Ratio CC50/IC50 [7] | IC50 (Trypanosoma cruzi [8]) | IC50 (Trypanosoma cruzi [9]) | CC50 at 48 h [10] | IC50 (Trypanosoma cruzi [11]) | selectivity ratio [12] | CC50 at 24 h [13] | IC50 (Trichomonas vaginalis [14]) | Ratio CC50/IC50 [15]
O=c1c2cc([N+](=O)[O-])ccc2n(CCO)n1Cc1ccccc1 | 17.9 µM | 0.6 µM | > 100 µM | > 162 | < 20% | 0.81 µM | >16.7 | 3.18 µM | 1.58 µM | > 256 µM | 0.22 µM | > 1160 | > 300 µM |  | 
O=C(Cn1ccnc1[N+](=O)[O-])NCc1ccccc1 [BENZNIDAZOLE] |  | 1.77 µM | > 100 µM | > 11.3 |  | 1.66 µM |  |  | 22.7 µM | > 256 µM | 0.68 µM | > 376 |  |  | 
O=[N+]([O-])c1ccc2nn(Cc3ccccc3)c(OCCCO)c2c1 | 7.25 µM |  |  | > 3.94 | 14.5% |  | >41.4 |  | 64.9 µM | > 256 µM |  |  | > 300 µM | 9.11 µM | >32.9
